Only some compounds are listed: those with a hit (about 1.9% of all), similar ones and a draw of the others.
CHRM5 agonist – agonists of human muscarinic M5 receptor (CHRM5) | activation, % at 3 µM | 360,000 tested, 0.19% active | CHO-K1 hM5 cells, Fluo-8 calcium fluorescence; 0% DMSO wells, 100% maximal acetylcholine response | P08912;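 active = activation above the run's mean over test compounds plus 3 SD, cut at about 23% in these data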;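 also: signal is peak over basal fluorescence ratio across the kinetic read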
Target sequence (P08912 whole entry, looked up): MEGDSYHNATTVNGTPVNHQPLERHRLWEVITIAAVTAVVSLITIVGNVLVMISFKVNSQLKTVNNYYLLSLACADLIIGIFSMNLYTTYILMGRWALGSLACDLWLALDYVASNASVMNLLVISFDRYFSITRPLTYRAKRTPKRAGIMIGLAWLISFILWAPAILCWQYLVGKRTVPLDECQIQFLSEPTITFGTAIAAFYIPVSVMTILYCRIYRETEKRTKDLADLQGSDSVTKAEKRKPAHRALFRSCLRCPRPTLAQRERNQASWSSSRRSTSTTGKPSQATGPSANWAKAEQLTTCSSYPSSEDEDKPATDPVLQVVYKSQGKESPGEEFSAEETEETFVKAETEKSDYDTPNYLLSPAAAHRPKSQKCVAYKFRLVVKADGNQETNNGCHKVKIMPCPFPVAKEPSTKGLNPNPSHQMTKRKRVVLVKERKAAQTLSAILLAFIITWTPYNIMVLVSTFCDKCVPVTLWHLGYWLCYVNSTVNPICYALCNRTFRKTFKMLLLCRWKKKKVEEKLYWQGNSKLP
CHRM4 PAM – potentiates acetylcholine response at human M4 receptor. P08173. CHO-K1 hM4/Gqi5, Fluo-8 calcium fluorescence, ACh EC20; 0% = ACh EC20, 100% = maximal ACh. activation, % at 3 µM. 360,000 tested, 0.4% active;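 active = activation above its plate's cutoff, the mean activation of sample wells plus 3 SD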
CHRM4 agonist – CHRM4 agonism in calcium assay; CHO-K1 hM4/Gqi5, Fluo-8 calcium fluorescence; vehicle 0%, full acetylcholine response 100%; AID 624127; activation, % at 3 µM; 360,000 tested, 0.14% active; P08173;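 active = activation above the run mean over all test wells plus 3 SD, cut at about 32% in these data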;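 also: peak over basal fluorescence ratio per well then scaled between controls; 0% = DMSO wells and 100% = acetylcholine at EC100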
M5 antag – blocks acetylcholine activation of human M5 receptor; 360,000 tested, 0.59% active; CHO-hM5 cells, Fluo-8 calcium fluorescence, ACh EC80; inhibition, % at 3 µM; AID 624040;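 active = inhibition above a per-plate cutoff, the mean of that plate's test compounds plus 3 SD, cut at about 27% in these data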;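 also: 0% = acetylcholine EC80 with DMSO and 100% = DMSO without agonist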
CHRM5 PAM – CHRM5 positive allosteric modulation; P08912; CHO-K1 hM5, Fluo-8 calcium, ACh EC20 PAM; 0% = ACh EC20, 100% = ACh EC100; activation, % at 3 µM; 360,000 tested, 0.3% active;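 active = activation above the run cutoff, the mean activation of all test compounds plus 3 SD, cut at about 18% in these data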
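Probe or stimulus: acetylcholine, EC20 level; Assay system: human M5 receptor in CHO-K1 cells; Schedule: compound preincubation 140 s before EC20 acetylcholine addition; Technique: intracellular calcium via Fluo-8 fluorescence; Dosing: single-point, 3 µM nominal; Read-out basis: percent activation from peak-over-basal fluorescence ratio, scaled EC20-to-EC100 acetylcholine; Repeats: one well per compound, no replicates.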
CHRM4 antagonist – antagonists of human muscarinic M4 receptor (CHRM4); AID 624125; 360,000 tested, 0.73% active; inhibition, % at 3 µM; CHO-hM4 cells, ACh EC80, Fluo-8 calcium fluorescence; P08173;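 active = inhibition above its plate's cutoff, the mean inhibition of sample wells plus 3 SD, cut at about 27% in these data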;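 also: 0% = acetylcholine EC80 with DMSO and 100% = DMSO without agonist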
An asterisk follows results filed as active; ! = a repeat was not active.

SMILES	CHRM5 agonist	CHRM4 PAM	CHRM4 agonist	M5 antag	CHRM5 PAM	CHRM4 antagonist
O=c1[nH]c(C2CCN(S(=O)(=O)c3ccc(F)cc3)CC2)nc2c1nnn2Cc1ccc2c(c1)OCCO2	-7.3	-12.0	-1.0	0.3	-3.3	80.7*
COC(=O)C1=C(C)N(CCc2ccc(OC)c(OC)c2)C(=O)C1	-2.6	-5.6	4.0	21.5	27.9*	-14.9
COc1ccc2[nH]c3c(NCCC4=CCCCC4)ncnc3c2c1	10.9	-12.4	20.1	31.7*	-31.0	6.0
CCOc1ccc(OCC)c(NC(=O)CN2CCN(c3ccc(C)cc3C)CC2)c1	-0.1	19.8*	-0.1	-14.8	-3.6	7.2
C[N+]1(C)CCC(=C2c3ccccc3CC(=O)c3sccc32)CC1	-7.5	-28.7	0.3	77.3*	-17.4	80.5*
CC(C)=CCN1CCN(Cc2cn(C(C)C)c3ccccc23)CC1CCO (stereo unspecified)	-8.9	-1.5	2.0	-4.3	-0.1	-7.2
Cc1ccc(CNC(=O)C2=CCN(S(=O)(=O)c3ccc(C)cc3)CC2)cc1	0.1	-5.9	6.3	3.7	-10.0	-3.9
Cc1ccc(NC(=O)COC(=O)Cn2cnc3c2c(=O)n(C)c(=O)n3C)cc1	3.5	4.5	1.6	1.0	-5.8	-15.2
CCCN1C(=O)/C(=C/c2ccc(N3CCOCC3)cc2)NC1=S	15.5	-8.6	23.4	18.9	-14.2	10.6
Cc1cccc(NC(=O)c2oc3ccc(S(=O)(=O)N4CCOCC4)cc3c2C)c1C	1.2	-19.7	18.1	11.1	-18.8	28.7*
NCCCCCc1nnc(SCc2ccc(Cl)cc2Cl)o1	-6.5	-23.4	8.6	43.2*	-19.4	50.4*
COc1ccc(C(C)=O)cc1CSc1nc2cc(C(=O)O)ccc2c(=O)n1Cc1ccccc1	1.0	9.4	1.6	6.9	1.5	28.4*
CCCNS(=O)(=O)c1ccc(OCC(=O)Nc2ccc3c(c2)OCO3)cc1	-2.2	-8.8	-1.1	5.5	-1.9	45.1*
Cc1ccccc1NCC(=O)N/N=C/c1c[nH]c2ccccc12	-2.2	-5.2	6.0	2.0	-5.4	-2.4
C[C@@H]1CCCCO[C@@H](CN(C)S(=O)(=O)c2ccccc2)[C@@H](C)CN([C@H](C)CO)C(=O)c2cc(NS(=O)(=O)c3ccc(F)cc3)ccc2O1	-0.8	-2.9	2.0	-6.2	1.1	4.4
CCCCCN(C(=O)CCC(=O)OC(C)C(=O)NC1CCCCC1)c1c(N)n(CCCC)c(=O)[nH]c1=O (stereo unspecified)	-5.2	5.4	0.0	7.0	-1.0	7.1
COc1ccc(OC)c(C2C(C(=O)c3ccc(C)o3)=C(O)C(=O)N2CCCN2CCOCC2)c1 (stereo unspecified)	-2.8	1.4	0.6	-9.3	22.7*	-12.6
CC1CCCC(NC(=O)COC(=O)c2ccc(Br)o2)C1C (stereo unspecified)	-1.3	22.3*	1.6	14.9	3.6	-3.1
Cc1nc(-c2cc(-c3ccc(Cl)cc3)no2)cs1	-0.2	1.4	0.7	2.2	3.7	0.2
CN(CCO)c1ccc2c(c1)OC[C@@H](Cc1ccccc1)NS2(=O)=O	0.4	-3.8	0.9	6.6	-5.5	5.1
O=C(Nc1nc(-c2ccccc2)c(-c2ccccc2)o1)c1ccc(F)cc1	-1.1	3.3	1.8	9.2	34.1*	-2.6
CCOC(=O)C(=O)Nc1ccc(OCc2ccccc2)cc1	2.1	-4.4	7.1	12.9	-10.3	-2.7
COCCn1c(SCC(=O)N2CCCC2)nc2c(c1=O)SCC2	-0.3	7.4	-1.2	-2.5	3.0	-3.8
CCOc1ncccc1C(=O)Nc1cc(S(=O)(=O)N2CCOCC2)ccc1N1CCCC1	-2.5	-9.2	14.0	15.6	-7.7	-0.7
CCn1cc([N+](=O)[O-])c(C(=O)N2CCCCCC2)n1	-5.8	1.2	0.1	-4.8	0.6	-11.8
C=CCN(CC=C)C(=O)Nc1ccc2nc(C)sc2c1	1.5	21.2*	2.6	-1.7	0.7	-6.7
Cc1nc(C)c(-c2csc(Nc3ccccn3)n2)s1	5.2	-2.4	3.1	10.0	-5.3	-3.7
COC(=O)c1ccc2c(c1)C(C)(C)C(/C=C/c1ccc(O)cc1)=[N+]2C	21.9	-8.7	6.8	9.1	4.6	13.9
Cc1occc1C(=O)N/N=C/c1ccc(N(C)C)cc1	4.2	-1.4	0.6	-14.9	20.1*	-4.5
OC[C@@H]1CN(Cc2ccc(-c3ccccc3)cc2)C[C@H](n2cnc3c(NC4CCC4)ncnc32)O1	5.3	-10.0	17.0	29.4*	-14.2	28.1*

Assay outcomes: PubChem BioAssay, The Scripps Research Institute Molecular Screening Center
